# Test results from ChEMBL document CHEMBL3232832, “Derivatives of dibenzothiophene for positron emission tomography imaging of α7-nicotinic acetylcholine receptors” (J Med Chem, 2013).
# Legend:
# Hippocampus [1] = experiment: Drug uptake in CD-1 mouse hippocampus at 0.07 mCi, iv after 90 mins co-administered with SSR180711; type: ADME, organism-based; conditions: in vivo, 1.5 h
# In short: (§1)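 Male CD-1 mice (25–30 g), three per dose. Blocker in saline:ethanol 9:1 pH 5.5, given i.v. with [18F] radiotracer (70 µCi, SA 7900 mCi/µmol). Blocker doses 0, 0.02, 0.2, 1 and 3 mg/kg. Regions dissected 90 min later and gamma counted. Expressed as %ID/g, mean ± SD.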
# [2] = Drug uptake in CD-1 mouse superior and inferior colliculus at 70 uCi, iv administered 10 mins post SCH23390 challenge measured after 90 mins; type: ADME, organism-based; conditions: in vivo, 1.5 h
# In short: (§2)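 Male CD-1 mice (25–30 g). […] Brains removed 90 min later and dissected on ice. Regions weighed and gamma-counted against injectate standards. Result as %ID/g, mean ± SD, n=3; ANOVA versus controls.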
# Brain [3] = experiment: Drug uptake in CD-1 mouse other brain region at 70 uCi, iv administered 10 mins post ketanserin challenge measured after 90 mins; type: ADME, organism-based; conditions: in vivo, 1.5 h; in short: as §2
# Hippocampus [4] = experiment: Drug uptake in CD-1 mouse hippocampus at 70 uCi, iv administered 10 mins post spiperone challenge measured after 90 mins; type: ADME, organism-based; conditions: in vivo, 1.5 h
# In short: (§3)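 Male CD-1 mice, n=3. Drug at 2 mg/kg s.c. in saline:DMSO 5:1, with vehicle controls. [18F] radiotracer (70 µCi, SA ~14000 mCi/µmol) given i.v. 10 min later. Regions harvested 90 min after tracer, gamma counted, expressed as %ID/g. Compared by single-factor ANOVA.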
# Nucleic Acid [5] = experiment: Ratio of drug uptake from cortex to cerebellum in CD-1 mouse after 90 mins; type: ADME, tissue-based; conditions: 1.5 h
# Brain [6] = experiment: Drug uptake in CD-1 mouse other brain region at 70 uCi, iv administered 10 mins post ondansetron challenge measured after 90 mins; type: ADME, organism-based; conditions: in vivo, 1.5 h; in short: as §2
# Cerebellum [7] = experiment: Drug uptake in CD-1 mouse cerebellum at 70 uCi, iv after 90 mins in presence of cytisine; type: ADME, organism-based; conditions: in vivo, 1.5 h
# In short: (§4)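 Male CD-1 mice, n=3. […] [18F] radiotracer (70 µCi, SA ~14000 mCi/µmol) given i.v. 5 min later. Regions harvested at 90 min, gamma counted, expressed as %ID/g.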
# Cerebellum [8] = experiment: Drug uptake in CD-1 mouse cerebellum at 70 uCi, iv administered 10 mins post SCH23390 challenge measured after 90 mins; type: ADME, organism-based; conditions: in vivo, 1.5 h; in short: as §3
# Brain [9] = experiment: Drug uptake in CD-1 mouse other brain regions at 0.07 mCi, iv after 90 mins co-administered with SSR180711; type: ADME, organism-based; conditions: in vivo, 1.5 h
# In short: (§5)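 Male CD-1 mice. [18F]tracer (0.07 mCi, SA 7900 mCi/µmol, 0.2 mL) co-injected i.v. with blocker at 0 (vehicle), 0.02, 0.2, 1 or 3 mg/kg. Blocker dissolved in saline:alcohol 9:1, pH 5.5. Brain regions harvested at 90 min and gamma-counted. %ID/g, mean ± SD, n=3 per dose; ANOVA versus controls.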
# Hippocampus [10] = experiment: Drug uptake in CD-1 mouse hippocampus at 70 uCi, iv after 90 mins in presence of nicotine; type: ADME, organism-based; conditions: in vivo, 1.5 h; in short: as §4
# Cerebellum [11] = experiment: Drug uptake in CD-1 mouse cerebellum at 70 uCi, iv after 90 mins in presence of nicotine; type: ADME, organism-based; conditions: in vivo, 1.5 h; in short: as §4
# [12] = Drug uptake in CD-1 mouse superior and inferior colliculus at 70 uCi, iv administered 10 mins post ketanserin challenge measured after 90 mins; type: ADME, organism-based; conditions: in vivo, 1.5 h; in short: as §2
# Thalamus = experiment: Drug uptake in CD-1 mouse thalamus at 0.07 mCi, iv after 90 mins co-administered with SSR180711; type: ADME, organism-based; conditions: in vivo, 1.5 h; in short: as §5
# Cortex [13] = experiment: Drug uptake in CD-1 mouse cortex at 0.07 mCi, iv after 90 mins co-administered with SSR180711; type: ADME, organism-based; conditions: in vivo, 1.5 h; in short: as §1
# [14] = Drug uptake in CD-1 mouse superior and inferior colliculus at 70 uCi, iv after 90 mins in presence of cytisine; type: ADME, organism-based; conditions: in vivo, 1.5 h
# Cortex [15] = experiment: Drug uptake in CD-1 mouse cortex at 70 uCi, iv after 90 mins in presence of cytisine; type: ADME, organism-based; conditions: in vivo, 1.5 h; in short: as §4
# Nucleic Acid [16] = experiment: Ratio of drug uptake from superior and inferior colliculus to cerebellum in CD-1 mouse after 90 mins; type: ADME, nucleic-acid assay; conditions: 1.5 h
# In short: (§6)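 CD-1 mouse baseline biodistribution after i.v. [18F]radioligand (70 µCi, 8000–12000 mCi/µmol, in 0.2 mL saline), three mice per time point to 90 min. Regional gamma-counting gave %ID/g, and each region was expressed as a ratio to cerebellum.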
# Cerebellum [17] = experiment: Drug uptake in CD-1 mouse cerebellum at 0.07 mCi, iv after 90 mins co-administered with 3 mg/kg SSR180711; type: ADME, organism-based; set-up: dose 3 mg/kg, route intravenous; conditions: in vivo, 1.5 h; in short: as §1
# Cerebellum [18] = experiment: Drug uptake in CD-1 mouse cerebellum at 70 uCi, iv followed by compound washout by gamma-counting analysis; type: ADME, organism-based; conditions: in vivo
# In short: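 Male CD-1 mice (25–30 g), three per time point. [18F] radiotracer (70 µCi, SA 8000–12000 mCi/µmol, in 0.2 mL saline) given by tail vein. Killed at several times up to 90 min. Dissected regions weighed and gamma counted against injectate standards, giving %ID/g.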
# Hippocampus [19] = experiment: Drug uptake in CD-1 mouse hippocampus at 70 uCi, iv administered 10 mins post ondansetron challenge measured after 90 mins; type: ADME, organism-based; conditions: in vivo, 1.5 h; in short: as §3
# [20] = Drug uptake in CD-1 mouse superior and inferior colliculus at 70 uCi, iv administered 10 mins post SSR180711 challenge measured after 90 mins; type: ADME, organism-based; conditions: in vivo, 1.5 h
# In short: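 Male CD-1 mice given the selective α7 partial agonist as positive control, 2 mg/kg s.c. in saline:DMSO 5:1 (0.1 mL), 10 min before i.v. [18F]tracer (70 µCi, ~14000 mCi/µmol, 0.2 mL). Controls received vehicle. Brain regions dissected at 90 min and gamma-counted. %ID/g, mean ± SD, n=3; ANOVA.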
# [21] = Drug uptake in CD-1 mouse superior and inferior colliculus at 70 uCi, iv administered 10 mins post ondansetron challenge measured after 90 mins; type: ADME, organism-based; conditions: in vivo, 1.5 h; in short: as §2
# Brain [22] = experiment: Drug uptake in CD-1 mouse other brain region at 70 uCi, iv administered 10 mins post SSR180711 challenge measured after 90 mins; type: ADME, organism-based; conditions: in vivo, 1.5 h
# Brain [23] = experiment: Drug uptake in CD-1 mouse other brain region at 70 uCi, iv after 90 mins in presence of cytisine; type: ADME, organism-based; conditions: in vivo, 1.5 h
# Striatum [24] = experiment: Drug uptake in CD-1 mouse striatum at 0.07 mCi, iv after 90 mins co-administered with SSR180711; type: ADME, organism-based; conditions: in vivo, 1.5 h; in short: as §5
# Striatum [25] = experiment: Drug uptake in CD-1 mouse striatum at 70 uCi, iv followed by compound washout by gamma-counting analysis; type: ADME, organism-based; conditions: in vivo
# In short: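 Male CD-1 mice (25–30 g) given [18F]radioligand i.v. into a lateral tail vein (70 µCi, 8000–12000 mCi/µmol, in 0.2 mL saline). Killed by cervical dislocation at various times, three per time point. Brains dissected on ice; regions weighed and gamma-counted with injectate standards. Result as %ID/g.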
# Brain [26] = experiment: Drug uptake in CD-1 mouse other brain region at 70 uCi, iv administered 10 mins post naltrindole challenge measured after 90 mins; type: ADME, organism-based; conditions: in vivo, 1.5 h; in short: as §2
# Cerebellum [27] = experiment: Drug uptake in CD-1 mouse cerebellum at 70 uCi, iv administered 10 mins post ketanserin challenge measured after 90 mins; type: ADME, organism-based; conditions: in vivo, 1.5 h; in short: as §3
# Cerebellum [28] = experiment: Ratio of clearance in CD-1 mouse cerebellum to clearance in CD-1 mouse other brain tissues at 70 uCi, iv followed by compound washout after 90 mins by gamma-counting analysis; type: ADME, organism-based; conditions: in vivo, 1.5 h; in short: as §6
smiles,measurement,setting,value
O=S1(=O)c2cc(N3CCN4CCC3CC4)ccc2-c2cccc([18F])c21,Drug uptake,Hippocampus [1],Not Active
same,Drug uptake,[2],Active
same,Drug uptake,Brain [3],Active
same,Drug uptake,Hippocampus [4],Active
same,Ratio,Nucleic Acid [5],5.3
same,Drug uptake,Brain [6],Active
same,Drug uptake,Cerebellum [7],Not Active
same,Drug uptake,Cerebellum [8],Active
same,Drug uptake,Brain [9],Not Active
same,Drug uptake,Hippocampus [10],Not Active
same,Drug uptake,Cerebellum [11],Active
same,Drug uptake,[12],Active
same,Drug uptake,Thalamus,Not Active
same,Drug uptake,Cortex [13],Not Active
same,Drug uptake,[14],Not Active
same,Drug uptake,Cortex [15],Not Active
same,Ratio,Nucleic Acid [16],8
same,Drug uptake,Cerebellum [17],Not Active
same,Drug uptake,Cerebellum [18],Active
same,Drug uptake,Hippocampus [19],Active
same,Drug uptake,[20],Not Active
same,Drug uptake,[21],Active
same,Drug uptake,Brain [22],Not Active
same,Drug uptake,Brain [23],Not Active
same,Drug uptake,Striatum [24],Not Active
same,Drug uptake,Striatum [25],Active
same,Drug uptake,Brain [26],Active
same,Drug uptake,Cerebellum [27],Active
same,Ratio,Cerebellum [28],10
